Active and inactive are the calls of the source. The calls are words filed in the database; no cut-off is given here.

This note sets out measurements from ChEMBL document CHEMBL1122273, “5-sulfamoylorthanilic acids, a sulfonamide series with salidiuretic activity” (J Med Chem, 1983).

For assay [1], the species on record is Rattus norvegicus. Briefly: Saluretic activity in the rat measured as concentration of chloride in urine. It counts as functional. The method, boiled down: (§1)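 Rats deprived of food 24 h, water ad libitum, dosed 50 mg/kg by stomach tube as suspension in 2% starch, no extra water load. Groups of three in diuresis funnels; urine over first 5 h collected. Na⁺ and K⁺ by flame photometry, Cl⁻ argentometrically; expressed as mequiv/kg.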

Assay [2] is filed under the species Rattus norvegicus. In words: Saluretic activity in the rat measured as concentration of Na+ in urine. It counts as functional. The method, boiled down:
as §1

Assay [3] concerns Canis familiaris. In words: Saluretic activity in the dog measured as concentration of Na+ in urinary excretion (2 animals/dose) at (dose 1.56 mg/Kg, po). Type of assay: functional, Canis lupus familiaris, Urine. In a few lines:
(§2)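 Male beagles trained to rest on a table and to accept stomach tube and catheter. Food withdrawn 24 h before, tap water ad libitum. Bladder emptied by catheter, then 20 mL/kg tap water by stomach tube. Catheterized hourly up to 8 h with 4 mL/kg water orally each time; first 2 h urine served as control. Oral dosing after second catheterization. Pooled 1–6 h urine; Na⁺/K⁺ by flame photometry, Cl⁻ argentometrically.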

A short description of assay [4]: It is the ratio, measured as saluretic activity in the dog as concentration of Cl- in urinary excretion (dose 1.56 mg/Kg, po) to that of (Na+)+(K+). It counts as functional, Urine. In a few lines:
(§3)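 Trained male beagles, fasted 24 h with tap water ad libitum. Bladder emptied by catheter, then 20 mL/kg tap water by stomach tube, with 4 mL/kg water at each hourly catheterization up to 8 h. The first 2 h of urine served as control. Oral dosing came after the second catheterization, and 1–6 h urine was pooled. Na⁺ and K⁺ were measured by flame photometry, Cl⁻ argentometrically, in mequiv/kg.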

Assay [5] relates to Canis familiaris. In words: Diuretic activity in the dog (2 animals/dose) at (dose 1.56 mg/Kg), when administered perorally. It counts as functional, Canis lupus familiaris, Urine. The method, boiled down: as §3
The nature of assay [6]: It is the ratio, measured as saluretic activity in the dog as concentration of Na+ in urinary excretion (dose 1.56 mg/Kg, po) to that of K. Type of assay: functional, Urine. The method, boiled down: as §3
Assay [7] is filed under the species Rattus norvegicus. Briefly: Diuretic activity in the rats, determined by a modified Lipschitz test. It counts as functional, Urine. In a few lines: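 Modified Lipschitz test: rats deprived of water 24 h, grouped in threes of similar weight in diuresis funnels. Oral dose of 50 mg/kg, suspended in 2% starch solution, by stomach tube.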
Assay [8] deals with Canis familiaris. In words: Saluretic activity in the dog measured as concentration of Cl - in urinary excretion (2 animals/dose) at (dose 1.56 mg/Kg, po). Type of assay: functional, Canis lupus familiaris, Urine. The method, boiled down:
(§4)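 Male beagles trained to the procedures, food withdrawn 24 h before, tap water ad libitum. Bladder emptied by catheter, then 20 mL/kg tap water by stomach tube, plus 4 mL/kg orally at each hourly catheterization up to 8 h. The first 2 h of urine served as control. Compound given orally after the second catheterization. Urine from 1–6 h post-dose pooled; Na⁺ and K⁺ by flame photometry, Cl⁻ argentometrically, in mequiv/kg.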

Assay [9] relates to Canis familiaris. In words: Saluretic activity in the dog measured as concentration of K+ in urinary excretion (2 animals/dose) (dose 1.56 mg/kg, p.o.). It counts as functional, Canis lupus familiaris, Urine. The note with it: route oral. The method, boiled down:
as §4

Assay [10] is filed under the species Rattus norvegicus. Briefly: Saluretic activity in the rat measured as concentration of K+ in urine. It counts as functional. The method, boiled down: as §1
Assay [11] deals with Canis familiaris. In words: Saluretic activity in the dog measured as concentration of Na+ in urinary excretion (2 animals/dose) at (dose 0.4 mg/Kg, perorally). Type of assay: functional, Canis lupus familiaris, Urine. The method, boiled down: as §2
Assay [12] is described as follows: It is the ratio, measured as saluretic activity in the dog as concentration of Cl- in urinary excretion ( perorally) to that (Na++K+).
In assay [13] the test system is Canis familiaris. Briefly: Saluretic activity in the dog measured as concentration of Na+ in urinary excretion (2 animals/dose) at (dose 6.25 mg/Kg, perorally). It counts as functional, Canis lupus familiaris, Urine. In a few lines:
as §2

Assay [14] concerns Canis familiaris. In words: Saluretic activity in the dog measured as concentration of K+ in urinary excretion (2 animals/dose) at (dose 1.56 mg/Kg, perorally). It counts as functional, Canis lupus familiaris, Urine. In a few lines:
as §4

Assay [15] has as its system Canis familiaris. Briefly: Saluretic activity in the dog measured as concentration of Cl - in urinary excretion (2 animals/dose) at (1.56 mg/Kg, perorally). Type of assay: functional, Canis lupus familiaris, Urine. The method, boiled down: as §4
Assay [16] is described as follows: It is the ratio, measured as saluretic activity in the dog as concentration of Cl- in urinary excretion (dose 6.25 mg/Kg, perorally) to that of (Na+)+(K+). Type of assay: functional, Urine. The method, boiled down:
as §3

Assay [17] in a line: It is the ratio, measured as saluretic activity in the dog as concentration of Na+ in urinary excretion (dose 0.4 mg/Kg, perorally) to that of K. It counts as functional, Urine. The method, boiled down: as §3
The subject of assay [18] is Canis familiaris. In words: Diuretic activity in the dog (2 animals/dose) at (dose 6.25 mg/Kg), when administered perorally. Type of assay: functional, Canis lupus familiaris, Urine. In a few lines: as §3
The subject of assay [19] is Canis familiaris. Briefly: Saluretic activity in the dog measured as concentration of Cl - in urinary excretion (2 animals/dose) at (dose 0.4 mg/Kg, perorally). It counts as functional, Canis lupus familiaris, Urine. The method, boiled down:
as §4

Assay [20] has as its system Canis familiaris. Briefly: Saluretic activity in the dog measured as concentration of Na+ in urinary excretion (2 animals/dose) at (dose 1.56 mg/Kg, perorally). It counts as functional, Canis lupus familiaris, Urine. The method, boiled down: as §2
For assay [21], the system named is Canis familiaris. In words: Saluretic activity in the dog measured as concentration of K+ in urinary excretion (2 animals/dose) at (dose 0.4 mg/Kg, perorally). Type of assay: functional, Canis lupus familiaris, Urine. The method, boiled down: as §4
For assay [22], the system named is Canis familiaris. In words: Saluretic activity in the dog measured as concentration of Cl - in urinary excretion (2 animals/dose) at (dose 6.25 mg/Kg, perorally). Type of assay: functional, Canis lupus familiaris, Urine. In a few lines: as §4
Assay [23] can be described thus: It is the ratio, measured as saluretic activity in the dog as concentration of Na+ in urinary excretion (dose 1.56 mg/Kg, perorally) to that of K. Type of assay: functional, Urine. In a few lines:
as §3

Assay [24] in a line: It is the ratio, measured as saluretic activity in the dog as concentration of Na+ in urinary excretion (dose 6.25 mg/Kg, perorally) to that of K. It counts as functional, Urine. In a few lines:
as §3

In assay [25] the test system is Canis familiaris. In words: Diuretic activity in the dog (2 animals/dose) at (dose 0.4 mg/Kg), when administered perorally. Type of assay: functional, Canis lupus familiaris, Urine. In a few lines: as §3
Assay [26] deals with Canis familiaris. In words: Saluretic activity in the dog measured as concentration of K+ in urinary excretion (2 animals/dose) at (dose 6.25 mg/Kg, perorally). Type of assay: functional, Canis lupus familiaris, Urine. The method, boiled down: as §2
A short description of assay [27]: It is the ratio, measured as saluretic activity in the dog as concentration of Cl- in urinary excretion (dose 0.4 mg/kg perorally) to that of (Na+)+(K+). It counts as functional, Urine. The note with it: route oral. In a few lines:
as §3

The test system of assay [28] is Canis familiaris. Briefly: Saluretic activity in the dog measured as concentration of K+ in urinary excretion (2 animals/dose) at (dose 1.56 mg/Kg, po). Type of assay: functional, Canis lupus familiaris, Urine. The method, boiled down:
as §2

The test system of assay [29] is Rattus norvegicus. Briefly: Salidiuretic activity on the basis of the 50 mg/kg po rat assay; compound was highly active. Also noted: dose 50 mg/kg. The note with it: Urine. Type of assay: functional, organism-based.
In assay [30] the test system is Canis familiaris. Briefly: Saluretic activity in the dog measured as concentration of Na+ in urinary excretion (2 animals/dose) at (dose 0.1 mg/Kg, po). Type of assay: functional, Canis lupus familiaris, Urine. In a few lines: as §2
The test system of assay [31] is Canis familiaris. In words: Saluretic activity in the dog measured as concentration of K+ in urinary excretion (2 animals/dose) at (dose 0.1 mg/Kg, po). Type of assay: functional, Canis lupus familiaris, Urine. The method, boiled down: as §4
Assay [32] relates to Canis familiaris. Briefly: Diuretic activity in the dog (2 animals/dose) at (dose 0.1 mg/Kg), when administered perorally. It counts as functional, Canis lupus familiaris, Urine. The method, boiled down: as §3
Assay [33] concerns Canis familiaris. Briefly: Saluretic activity in the dog measured as concentration of Cl - in urinary excretion (2 animals/dose) at (dose 0.1 mg/Kg, po). It counts as functional, Canis lupus familiaris, Urine. In a few lines:
as §4

For assay [34], the system named is Canis familiaris. In words: Salidiuretic activity on the basis of the 1.56 mg/Kg po dog assay; compound was highly active. Type of assay: functional, organism-based. To be noted: Canis lupus familiaris; Urine.
Assay [35] can be described thus: It is the ratio, measured as saluretic activity in the dog as concentration of Cl- in urinary excretion (dose 0.1 mg/Kg, po) to that of (Na+)+(K+). It counts as functional, Urine. In a few lines:
as §3

Assay [36] can be described thus: It is the ratio, measured as saluretic activity in the dog as concentration of Na+ in urinary excretion (dose 0.1 mg/Kg, po) to that of K. Type of assay: functional, Urine. In a few lines: as §3

Consider `CCCC[S+]([O-])c1cc(NCc2ccco2)c(S(=O)(=O)[O-])cc1S(N)(=O)=O.[Na+]` (stereo not given), for which the Saluretic activity in the assay listed under Rattus norvegicus [1] is 1.4 m equiv 5hr-1 kg-1; in the assay filed under Rattus norvegicus [2], 0.9 m equiv 5hr-1 kg-1; in the assay on Canis familiaris [3], 0.89 m equiv 6hr-1 kg-1; in the assay listed under Rattus norvegicus [10], 1 m equiv 5hr-1 kg-1. Besides, the Ratio in assay [4] stood at 1; in assay [6] it was 3. The figures for the Diuretic activity with Canis familiaris [5] and in the assay filed under Rattus norvegicus [7] were 34.9 ml kg-1 6hr-1 and 1 mL/kg, respectively. Moreover, the Saldiuretic activity is 1.43 m equiv 6hr-1 kg-1 in the assay with Canis familiaris [8] and 0.35 (m equiv) 6hr-1 kg-1 in the assay on Canis familiaris [9].

As for `NS(=O)(=O)c1cc(S(=O)(=O)[O-])c(NCc2ccco2)cc1Cl.[Na+]`, the Saluretic activity with Canis familiaris [11] was 0.45 m equiv 6hr-1 kg-1; in the assay listed under Rattus norvegicus [1], 8.3 m equiv 5hr-1 kg-1; in the assay listed under Rattus norvegicus [2] it was 7.1 m equiv 5hr-1 kg-1; in the assay on Canis familiaris [13], 4.36 m equiv 6hr-1 kg-1; in the assay on Canis familiaris [14], 0.53 m equiv 6hr-1 kg-1; in the assay with Canis familiaris [19] it was 0.69 m equiv 6hr-1 kg-1. Also, the figures for the Saluretic activity in the assay with Canis familiaris [20], in the assay with Canis familiaris [21] and in the assay listed under Rattus norvegicus [10] were 2.61 m equiv 6hr-1 kg-1, 0.19 m equiv 6hr-1 kg-1 and 2.3 m equiv 5hr-1 kg-1, respectively. For the same compound, the Ratio is given as 1 in [12]; 0.9 in [16]; 2.3 in assay [17]; 4.9 in [23]; 5.6 in assay [24]; 1.1 in assay [27]. The “Concentration of Cl-” value with Canis familiaris [15] is 3.24 m equiv 6hr-1 kg-1. In addition, the Diuretic activity in the assay with Canis familiaris [5] amounted to 42.4 ml kg-1 6hr-1; with Canis familiaris [18] it was 66.5 ml kg-1 6hr-1; in the assay listed under Rattus norvegicus [7], 2.8 mL/kg; with Canis familiaris [25] it was 37 ml kg-1 6hr-1. For the same compound, the Saldiuretic activity with Canis familiaris [22] was 4.74 m equiv 6hr-1 kg-1; in the assay with Canis familiaris [26] it was 0.78 m equiv 6hr-1 kg-1.

On to `NS(=O)(=O)c1cc(S(=O)(=O)[O-])c(NCc2cccs2)cc1S(=O)(=O)C1CCCCC1.[Na+]`, for which the Saluretic activity is 8.7 m equiv 5hr-1 kg-1 in the assay filed under Rattus norvegicus [1]; 7.3 m equiv 5hr-1 kg-1 in the assay filed under Rattus norvegicus [2]; 5.4 m equiv 6hr-1 kg-1 in the assay on Canis familiaris [3]; 1.05 m equiv 6hr-1 kg-1 with Canis familiaris [28]; 3.18 m equiv 6hr-1 kg-1 in the assay with Canis familiaris [30]; 2.2 m equiv 5hr-1 kg-1 in the assay listed under Rattus norvegicus [10]. The Ratio in assay [4] was 1; in [6], 5.1; in assay [35], 1; in assay [36], 7.7. Also, the Saldiuretic activity result in the assay with Rattus norvegicus [29] and in the assay on Canis familiaris [34] was “Active” each time. Moreover, the results for the Diuretic activity with Canis familiaris [5], in the assay listed under Rattus norvegicus [7] and with Canis familiaris [32] were 66.7 ml kg-1 6hr-1, 4 mL/kg and 47.4 ml kg-1 6hr-1, respectively. In addition, the Saldiuretic activity with Canis familiaris [8] turned out to be 6.39 m equiv 6hr-1 kg-1; with Canis familiaris [31], 0.41 m equiv 6hr-1 kg-1; in the assay with Canis familiaris [33] it was 3.54 m equiv 6hr-1 kg-1.
